Here are results for 5 molecules from ChEMBL document CHEMBL4177633 (Bioorg Med Chem, 2017).

The structures appear in SMILES notation. Activity calls are given as the source filed them. The calls are words filed in the database; no cut-off is given here.

The target of one experiment is T1, Monoglyceride lipase (Homo sapiens, UniProt Q99685).
T1 sequence (Q99685 whole entry): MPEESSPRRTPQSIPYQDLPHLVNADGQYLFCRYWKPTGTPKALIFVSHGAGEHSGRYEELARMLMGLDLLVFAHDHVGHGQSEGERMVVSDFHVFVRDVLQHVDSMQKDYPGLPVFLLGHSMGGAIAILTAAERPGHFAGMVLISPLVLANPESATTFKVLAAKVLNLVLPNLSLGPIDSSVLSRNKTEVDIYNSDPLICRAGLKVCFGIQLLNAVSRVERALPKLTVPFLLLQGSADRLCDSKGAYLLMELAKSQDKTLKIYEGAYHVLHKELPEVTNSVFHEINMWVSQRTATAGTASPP
Description: Inhibition of MAGL in human U937 cell homogenate assessed as decrease in [ethanolamine-1-3H]AEA levels preincubated for 30 mins followed by AEA addition measured after 15 mins by liquid scintillation counting method. The procedure, abridged:
(§1)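 U937 cell homogenate (100 μg) in 10 mM Tris-HCl, 1 mM EDTA, pH 8, 0.1% fatty acid-free BSA. Compound screened at 10 μM, 30 min at 37 °C. Then 100 nM AEA with 1 nM [ethanolamine-1-3H]AEA tracer added, 15 min at 37 °C. Stopped with ice-cold CHCl3:MeOH (1:1), centrifuged, tritium in aqueous phase counted by liquid scintillation. Data as mean with 95% CI, n = 3.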

The target of experiment [1] is T2, Monoglyceride lipase (Homo sapiens) (UniProt Q99685).
T2 sequence (whole entry): T1 sequence (Q99685 whole entry)
Put plainly: Inhibition of MAGL in human U937 cell homogenate assessed as decrease in [ethanolamine-1-3H]AEA levels up to 10 uM preincubated for 30 mins followed by AEA addition measured after 15 mins by liquid scintillation counting method. In outline:
as §1

The target in a further experiment is Cannabinoid receptor 2 (Homo sapiens, UniProt P34972). Description: Displacement of [3H]CP55,940 from human CB2 receptor expressed in CHO-K1 cell membranes after 1.5 hrs by liquid scintillation counting assay.
The target in experiment [2] is T3, Cannabinoid receptor 1 (Homo sapiens, UniProt P21554). Put plainly: Positive allosteric modulation of human CB1 receptor expressed in CHO-K1 cell membranes assessed as induction of [3H]CP55,940 binding after 1.5 hrs by liquid scintillation counting assay. The class given is functional.
A further experiment deals with U-937. Description: Inhibition of [ethanolamine-1-3H]AEA uptake in human U937 cell homogenate preincubated for 20 mins followed by AEA addition measured after 5 mins by scintillation counting method. The class given is functional, cell-based. The following applies: in the assay text read “intact human U937 cells” for “human U937 cell homogenate”. In outline: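 Intact U937 cells (0.5 × 10^6) in serum-free medium. Preincubated 20 min at 37 °C with compound at a 10 μM screening concentration, then 5 min at 37 °C with 100 nM AEA plus 0.5 nM [ethanolamine-1-3H]AEA. Stopped on ice and by rapid filtration over GF/C filters presoaked in PBS/0.2% BSA. Washed with ice-cold PBS/1% fatty acid-free BSA, then scintillation counted.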

Experiment [3] concerns the target T4, Fatty-acid amide hydrolase 1 (Homo sapiens) (UniProt O00519).
T4 sequence (whole entry): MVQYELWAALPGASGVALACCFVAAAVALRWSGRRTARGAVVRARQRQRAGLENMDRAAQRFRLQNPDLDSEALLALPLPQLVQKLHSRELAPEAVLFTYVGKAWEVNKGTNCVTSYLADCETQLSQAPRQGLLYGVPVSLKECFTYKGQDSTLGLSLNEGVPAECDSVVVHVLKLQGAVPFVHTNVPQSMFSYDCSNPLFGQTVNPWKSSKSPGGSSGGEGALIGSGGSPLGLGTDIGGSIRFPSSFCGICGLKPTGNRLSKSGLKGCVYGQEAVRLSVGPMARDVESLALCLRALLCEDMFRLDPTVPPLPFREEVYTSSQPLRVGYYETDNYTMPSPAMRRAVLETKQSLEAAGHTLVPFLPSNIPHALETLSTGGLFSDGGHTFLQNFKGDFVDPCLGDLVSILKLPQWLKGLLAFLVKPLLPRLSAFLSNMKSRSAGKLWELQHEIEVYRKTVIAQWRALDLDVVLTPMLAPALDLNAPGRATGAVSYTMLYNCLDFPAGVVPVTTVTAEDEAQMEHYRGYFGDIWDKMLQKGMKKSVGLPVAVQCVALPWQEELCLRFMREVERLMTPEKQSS
Description: Inhibition of FAAH in human U937 cell homogenate assessed as decrease in [ethanolamine-1-3H]AEA levels up to 10 uM preincubated for 30 mins followed by AEA addition measured after 15 mins by liquid scintillation counting method. The procedure, abridged: as §1

The target of experiment [4] is T3, Cannabinoid receptor 1. Description: Negative allosteric modulation of human CB1 receptor expressed in HEK293 cells assessed as inhibition of 33 nM CP55,940-induced SRE transcriptional activity after 5 hrs by luciferase reporter gene assay. The class given is functional, cell-based. Background: Reporter assays use an easily measured gene product as a stand-in for the process of interest.

Experiment [5] concerns the target T5, Fatty-acid amide hydrolase 1 (Homo sapiens, UniProt O00519).
T5 sequence (O00519 whole entry): T4 sequence (whole entry)
Description: Inhibition of FAAH in human U937 cell homogenate assessed as decrease in [ethanolamine-1-3H]AEA levels preincubated for 30 mins followed by AEA addition measured after 15 mins by liquid scintillation counting method. In outline: as §1

Experiment [6] concerns the target T3, Cannabinoid receptor 1. Put plainly: Positive allosteric modulation of human CB1 receptor expressed in CHO-K1 cell membranes assessed as induction of [3H]CP55,940 binding at 100 uM after 1.5 hrs by liquid scintillation counting assay relative to control. The class given is functional.
For experiment [7], the target named is T3, Cannabinoid receptor 1. Put plainly: Positive allosteric modulation of human CB1 receptor expressed in CHO-K1 cell membranes assessed as induction of [3H]CP55,940 binding up to 10 uM after 1.5 hrs by liquid scintillation counting assay. The experiment is classed as functional.

Cannabinoid receptor 2, sequence (P34972 whole entry): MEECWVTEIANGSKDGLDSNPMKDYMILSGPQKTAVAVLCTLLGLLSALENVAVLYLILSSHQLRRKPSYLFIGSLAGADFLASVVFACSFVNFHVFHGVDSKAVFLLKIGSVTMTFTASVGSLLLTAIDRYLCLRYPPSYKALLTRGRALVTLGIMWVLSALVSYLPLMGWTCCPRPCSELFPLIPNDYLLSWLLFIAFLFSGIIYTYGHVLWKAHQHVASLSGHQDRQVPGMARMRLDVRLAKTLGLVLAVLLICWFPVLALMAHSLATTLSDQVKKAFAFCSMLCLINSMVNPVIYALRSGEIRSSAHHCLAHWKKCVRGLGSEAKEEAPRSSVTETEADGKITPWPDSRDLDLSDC
T3 sequence (P21554 whole entry): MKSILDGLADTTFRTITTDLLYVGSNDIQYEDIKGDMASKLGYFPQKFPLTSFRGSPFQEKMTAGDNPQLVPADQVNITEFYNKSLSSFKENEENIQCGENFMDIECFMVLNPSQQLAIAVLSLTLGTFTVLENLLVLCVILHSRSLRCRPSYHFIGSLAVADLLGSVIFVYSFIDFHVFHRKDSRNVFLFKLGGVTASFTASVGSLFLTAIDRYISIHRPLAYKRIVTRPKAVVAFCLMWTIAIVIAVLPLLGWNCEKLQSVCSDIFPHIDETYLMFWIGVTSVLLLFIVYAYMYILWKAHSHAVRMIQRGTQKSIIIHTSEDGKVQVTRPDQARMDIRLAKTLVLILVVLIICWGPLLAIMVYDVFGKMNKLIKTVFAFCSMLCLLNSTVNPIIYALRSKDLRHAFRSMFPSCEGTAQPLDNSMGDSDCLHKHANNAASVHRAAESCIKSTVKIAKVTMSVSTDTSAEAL

For `O=C(Nc1ccc(Cl)cc1)Nc1cccc(Nc2cccc(N3CCCC3)c2)c1`, the IC50 (commonly the concentration that inhibits the measured activity by half) on Monoglyceride lipase was over 10 µM; with U-937, over 10 µM; on Cannabinoid receptor 1 [4], 9.6 µM; in experiment [5], over 10 µM. Also, the inhibition entry in experiment [1] and in [3] was “inactive” throughout. For the same molecule, the Ki (usually the dissociation constant of the complex between target and ligand, obtained from inhibition or displacement) at Cannabinoid receptor 2 was over 100 µM. In addition, the EC50 (in general, the concentration that produces a half-maximal response) at Cannabinoid receptor 1 [2] was determined as 13.5 µM.

For the molecule `O=C(Nc1ccc(Cl)cc1)Nc1cccc(-c2cccc(N3CCCC3)n2)c1`, the inhibition result in [1] was “inactive”. In addition, the Ki on Cannabinoid receptor 2 was over 10 µM. Further, the IC50 is over 10 µM in the experiment on U-937 and 2.1 µM in experiment [5].

On to `O=C(Nc1ccc(Cl)cc1)Nc1cccc(-c2cccc(N3CCCC3)c2)c1`, for which the IC50 on Monoglyceride lipase is over 10 µM; in the experiment with U-937, over 10 µM; on Cannabinoid receptor 1 [4], 0.29 µM; in experiment [5], over 10 µM. In addition, the inhibition result in [1] and in experiment [3] was “inactive” throughout. The Ki on Cannabinoid receptor 2 amounted to 49.8 µM. For the same molecule, on Cannabinoid receptor 1 [2], the Activity entry was “Dose-dependent effect”. Moreover, the EC50 on Cannabinoid receptor 1 [2] is 0.043 µM.

In the case of `O=C(Nc1ccc(Cl)cc1)Nc1cccc(Nc2cccc(N3CCCC3)n2)c1`, the IC50 (on Monoglyceride lipase; with U-937; in experiment [5]) was over 10 µM in each case. For the same molecule, the inhibition entry in experiment [1] and in experiment [3] was “inactive” in each case. The same molecule came in with a Ki on Cannabinoid receptor 2 of 52.6 µM.

Consider `O=C(Cc1ccc(Cl)cc1)Nc1cccc(-c2cccc(N3CCCC3)c2)c1`, for which the Activity at Cannabinoid receptor 1 [6] was 10%. The IC50 is over 10 µM on Monoglyceride lipase, over 10 µM in the experiment with U-937, 1.9 µM at Cannabinoid receptor 1 [4] and over 10 µM in experiment [5]. For the same molecule, the inhibition result in experiment [1] and in experiment [3] was “inactive” in each case. Besides, the Ki at Cannabinoid receptor 2 was over 100 µM. The EC50 on Cannabinoid receptor 1 [2] was over 10 µM. For the same molecule, the result at Cannabinoid receptor 1 [7] was Active.
